ChEMBL document CHEMBL1153241, “2,3,5-Trisubstituted pyridines as selective AKT inhibitors-Part I: Substitution at 2-position of the core pyridine for ROCK1 selectivity” (Bioorg Med Chem Lett, 2010)

Columns and labels:
[1] = target: T1, RAC-alpha serine/threonine-protein kinase (Homo sapiens, UniProt P31749); test: Inhibition of AKT1 in human BT474 cells assessed as phosphorylation of GSK3; assay type: cell-based, BT-474
[2] = target: T1, RAC-alpha serine/threonine-protein kinase; test: Inhibition of full length AKT1
[3] = target: Rho-associated protein kinase 1 (Homo sapiens, UniProt Q13464); test: Inhibition of ROCK1
Chain of Rho-associated protein kinase 1 (Q13464 whole entry, the tested form may be a part): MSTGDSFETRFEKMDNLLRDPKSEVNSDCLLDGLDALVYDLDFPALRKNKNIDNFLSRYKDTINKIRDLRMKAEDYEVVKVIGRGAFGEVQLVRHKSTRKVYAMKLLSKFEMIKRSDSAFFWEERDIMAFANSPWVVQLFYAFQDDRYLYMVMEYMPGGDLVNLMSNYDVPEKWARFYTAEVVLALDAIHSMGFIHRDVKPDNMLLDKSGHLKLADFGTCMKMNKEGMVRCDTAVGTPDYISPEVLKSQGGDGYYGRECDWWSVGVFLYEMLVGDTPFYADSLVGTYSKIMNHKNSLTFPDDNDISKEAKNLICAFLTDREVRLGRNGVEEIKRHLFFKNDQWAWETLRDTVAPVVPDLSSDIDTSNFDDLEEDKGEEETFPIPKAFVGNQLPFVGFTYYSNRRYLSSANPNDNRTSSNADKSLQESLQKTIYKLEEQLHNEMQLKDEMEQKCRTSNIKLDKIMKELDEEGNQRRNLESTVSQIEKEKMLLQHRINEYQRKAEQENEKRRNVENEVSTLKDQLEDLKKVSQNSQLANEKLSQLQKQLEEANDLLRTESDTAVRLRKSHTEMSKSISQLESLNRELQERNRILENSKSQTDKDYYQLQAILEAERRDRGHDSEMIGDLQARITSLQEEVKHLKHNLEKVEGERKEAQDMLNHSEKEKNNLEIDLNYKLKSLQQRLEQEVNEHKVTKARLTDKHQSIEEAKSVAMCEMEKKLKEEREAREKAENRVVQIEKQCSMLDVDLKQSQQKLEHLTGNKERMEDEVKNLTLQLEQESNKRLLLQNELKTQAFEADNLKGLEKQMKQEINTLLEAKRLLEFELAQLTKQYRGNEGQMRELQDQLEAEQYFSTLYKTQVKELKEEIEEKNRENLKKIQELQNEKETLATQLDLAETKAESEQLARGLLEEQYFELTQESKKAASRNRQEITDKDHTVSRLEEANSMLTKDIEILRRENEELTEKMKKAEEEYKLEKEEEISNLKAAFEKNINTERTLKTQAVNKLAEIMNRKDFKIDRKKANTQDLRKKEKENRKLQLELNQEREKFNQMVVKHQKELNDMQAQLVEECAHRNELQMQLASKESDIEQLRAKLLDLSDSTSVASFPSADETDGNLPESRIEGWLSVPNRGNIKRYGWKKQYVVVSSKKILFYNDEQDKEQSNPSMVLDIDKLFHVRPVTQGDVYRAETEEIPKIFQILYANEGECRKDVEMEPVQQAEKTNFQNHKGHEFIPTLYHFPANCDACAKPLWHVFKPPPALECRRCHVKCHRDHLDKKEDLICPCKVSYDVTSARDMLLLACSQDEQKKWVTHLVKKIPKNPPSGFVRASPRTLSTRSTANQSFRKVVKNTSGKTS

[4] = target: T1, RAC-alpha serine/threonine-protein kinase; test: Inhibition of truncated AKT1
Summary of the method: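 AKT1 construct truncated to lack the PH domain. IC50 measured with ATP at or below its Km. At least two determinations (n ≥ 2).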

[5] = Selectivity ratio of IC50 for ROCK1 to IC50 for AKT1

T1 sequence (P31749 whole entry): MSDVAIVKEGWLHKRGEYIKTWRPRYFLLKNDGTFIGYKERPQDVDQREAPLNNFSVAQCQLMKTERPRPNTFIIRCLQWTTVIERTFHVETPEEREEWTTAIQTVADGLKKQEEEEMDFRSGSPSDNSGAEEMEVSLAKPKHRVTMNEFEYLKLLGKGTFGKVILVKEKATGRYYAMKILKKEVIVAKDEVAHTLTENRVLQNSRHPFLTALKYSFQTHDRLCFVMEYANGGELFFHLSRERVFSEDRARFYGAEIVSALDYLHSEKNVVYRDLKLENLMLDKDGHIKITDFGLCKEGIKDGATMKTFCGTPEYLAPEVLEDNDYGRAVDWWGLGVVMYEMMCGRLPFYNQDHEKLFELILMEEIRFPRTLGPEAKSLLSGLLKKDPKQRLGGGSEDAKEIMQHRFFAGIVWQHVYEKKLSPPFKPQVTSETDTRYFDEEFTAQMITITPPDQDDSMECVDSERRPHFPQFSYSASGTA

## Cc1occc1-c1ncc(OC[C@@H](N)Cc2c[nH]c3ccccc23)cc1-c1ccc2[nH]nc(C)c2c1
[1]
  IC50: 84 nM
[2]
  IC50: 0.8 nM

## Cc1n[nH]c2ccc(-c3cc(OC[C@@H](N)Cc4c[nH]c5ncccc45)cnc3-c3ccoc3)cc12
[1]
  IC50: 930 nM
[2]
  IC50: 8 nM

## Cc1n[nH]c2ccc(-c3cc(OC[C@@H](N)Cc4ccccc4)cnc3-c3ccc[nH]3)cc12
[3]
  IC50: > 10000 nM
[2]
  IC50: 15 nM

## COc1ccccc1-c1ncc(OC[C@@H](N)Cc2ccccc2)cc1-c1ccc2[nH]nc(C)c2c1
[3]
  IC50: > 10000 nM
[2]
  IC50: 100 nM

## Cc1n[nH]c2ccc(-c3cc(OC[C@@H](N)Cc4ccccc4)cnc3-c3ccc(O)cc3)cc12
[3]
  IC50: 1400 nM
[2]
  IC50: 500 nM

## Cc1n[nH]c2ccc(-c3cc(OC[C@@H](N)Cc4ccccc4)cnc3-c3cccc(O)c3)cc12
[3]
  IC50: > 10000 nM
[2]
  IC50: 79 nM

## Cc1n[nH]c2ccc(-c3cc(OC[C@@H](N)Cc4ccccc4)cnc3-c3cc(F)ccc3O)cc12
[3]
  IC50: 9800 nM
[4]
  IC50: 10 nM

## Cc1n[nH]c2ccc(-c3cc(OC[C@@H](N)Cc4c[nH]c5ccc(F)cc45)cnc3-c3ccoc3)cc12
[1]
  IC50: 360 nM
[2]
  IC50: 1 nM

## Cc1n[nH]c2ccc(-c3cc(OC[C@@H](N)Cc4ccccc4)cnc3C#CCCO)cc12
[3]
  IC50: > 10000 nM
[2]
  IC50: 720 nM

## Cc1n[nH]c2ccc(-c3cc(OC[C@@H](N)Cc4ccccc4)cnc3-c3ccoc3)cc12
[3]
  IC50: 5200 nM
[2]
  IC50: 10 nM

## Cc1n[nH]c2ccc(-c3cc(OC[C@@H](N)Cc4c[nH]c5c(F)cccc45)cnc3-c3ccoc3)cc12
[1]
  IC50: 260 nM
[2]
  IC50: 1 nM

## Cc1n[nH]c2ccc(-c3cc(OC[C@@H](N)Cc4ccccc4)cnc3-c3cccs3)cc12
[3]
  IC50: 2500 nM
[2]
  IC50: 79 nM

## Cc1n[nH]c2ccc(-c3cc(OC[C@@H](N)Cc4ccccc4)cnc3-c3ccsc3)cc12
[3]
  IC50: 6000 nM
[2]
  IC50: 50 nM

## Cc1n[nH]c2ccc(-c3cc(OC[C@@H](N)Cc4c[nH]c5cc(F)ccc45)cnc3-c3ccoc3)cc12
[1]
  IC50: 220 nM
[2]
  IC50: 0.8 nM

## Cc1n[nH]c2ccc(-c3cc(OC[C@@H](N)Cc4ccccc4)cnc3-c3ccccc3)cc12
[3]
  IC50: > 10000 nM
[2]
  IC50: 50 nM
[5]
  Ratio IC50: > 200

## Cc1n[nH]c2ccc(-c3cc(OC[C@@H](N)Cc4c[nH]c5cccnc45)cnc3-c3ccoc3)cc12
[1]
  IC50: 4300 nM
[2]
  IC50: 10 nM

## Cc1n[nH]c2ccc(-c3cc(OC[C@@H](N)Cc4ccccc4)cnc3-c3cc(Cl)ccc3O)cc12
[3]
  IC50: 7600 nM
[2]
  IC50: 3 nM
[5]
  Ratio IC50: > 2000

## Cc1n[nH]c2ccc(-c3cc(OC[C@@H](N)Cc4ccccc4)cnc3-c3ccco3)cc12
[3]
  IC50: 1290 nM
[4]
  IC50: 790 nM

## Cc1n[nH]c2ccc(-c3cc(OC[C@@H](N)Cc4ccccc4)cnc3-c3cc(F)cc(F)c3O)cc12
[3]
  IC50: > 10000 nM
[2]
  IC50: 63 nM

## Cc1n[nH]c2ccc(-c3cc(OC[C@@H](N)Cc4c[nH]c5ccccc45)cnc3-c3ccoc3)cc12
[1]
  IC50: 500 nM

## Cc1n[nH]c2ccc(-c3cc(OC[C@@H](N)Cc4c[nH]c5ccncc45)cnc3-c3ccoc3)cc12
[1]
  IC50: 6800 nM
[2]
  IC50: 13 nM

## Cc1n[nH]c2ccc(-c3cc(OC[C@@H](N)Cc4ccccc4)cnc3C#CC(C)(C)O)cc12
[3]
  IC50: > 10000 nM
[4]
  IC50: 10500 nM

## Cc1n[nH]c2ccc(-c3cc(OC[C@@H](N)Cc4ccccc4)cnc3-c3ccccc3O)cc12
[3]
  IC50: 9500 nM
[2]
  IC50: 15 nM
